One test addresses T1, human TRPC3 (Homo sapiens, UniProt Q13507).
T1 sequence (Q13507 1-921): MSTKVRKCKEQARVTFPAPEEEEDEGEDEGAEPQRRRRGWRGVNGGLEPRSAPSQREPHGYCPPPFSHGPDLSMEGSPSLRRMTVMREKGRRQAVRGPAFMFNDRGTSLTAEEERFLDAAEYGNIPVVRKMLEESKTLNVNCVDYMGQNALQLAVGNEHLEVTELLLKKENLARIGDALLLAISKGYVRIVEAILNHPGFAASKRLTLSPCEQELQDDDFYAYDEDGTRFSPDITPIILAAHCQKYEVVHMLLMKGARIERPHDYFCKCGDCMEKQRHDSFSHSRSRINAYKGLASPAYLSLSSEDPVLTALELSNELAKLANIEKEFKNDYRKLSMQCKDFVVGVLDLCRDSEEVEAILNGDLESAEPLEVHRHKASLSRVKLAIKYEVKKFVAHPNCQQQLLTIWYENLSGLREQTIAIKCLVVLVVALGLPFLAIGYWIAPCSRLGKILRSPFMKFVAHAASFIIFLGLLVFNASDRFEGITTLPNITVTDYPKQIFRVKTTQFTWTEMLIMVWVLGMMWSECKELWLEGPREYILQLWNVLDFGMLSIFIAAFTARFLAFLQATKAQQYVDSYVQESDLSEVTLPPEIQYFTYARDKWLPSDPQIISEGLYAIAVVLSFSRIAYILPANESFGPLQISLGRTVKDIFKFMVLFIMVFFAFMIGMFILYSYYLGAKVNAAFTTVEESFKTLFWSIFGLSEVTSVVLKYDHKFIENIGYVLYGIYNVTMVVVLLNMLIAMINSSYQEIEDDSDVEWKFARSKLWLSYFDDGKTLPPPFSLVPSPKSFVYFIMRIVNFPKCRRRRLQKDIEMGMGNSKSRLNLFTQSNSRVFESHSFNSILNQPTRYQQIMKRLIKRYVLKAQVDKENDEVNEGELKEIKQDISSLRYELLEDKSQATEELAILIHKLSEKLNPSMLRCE
The test can be described thus: Fluorescence Ca2+ assay in TRPC3-HEK293 cells. The class given is cell-based.

A further test addresses T2, mouse TRPC7 (Mus musculus, UniProt Q9WVC5).
T2 sequence (Q9WVC5 1-862): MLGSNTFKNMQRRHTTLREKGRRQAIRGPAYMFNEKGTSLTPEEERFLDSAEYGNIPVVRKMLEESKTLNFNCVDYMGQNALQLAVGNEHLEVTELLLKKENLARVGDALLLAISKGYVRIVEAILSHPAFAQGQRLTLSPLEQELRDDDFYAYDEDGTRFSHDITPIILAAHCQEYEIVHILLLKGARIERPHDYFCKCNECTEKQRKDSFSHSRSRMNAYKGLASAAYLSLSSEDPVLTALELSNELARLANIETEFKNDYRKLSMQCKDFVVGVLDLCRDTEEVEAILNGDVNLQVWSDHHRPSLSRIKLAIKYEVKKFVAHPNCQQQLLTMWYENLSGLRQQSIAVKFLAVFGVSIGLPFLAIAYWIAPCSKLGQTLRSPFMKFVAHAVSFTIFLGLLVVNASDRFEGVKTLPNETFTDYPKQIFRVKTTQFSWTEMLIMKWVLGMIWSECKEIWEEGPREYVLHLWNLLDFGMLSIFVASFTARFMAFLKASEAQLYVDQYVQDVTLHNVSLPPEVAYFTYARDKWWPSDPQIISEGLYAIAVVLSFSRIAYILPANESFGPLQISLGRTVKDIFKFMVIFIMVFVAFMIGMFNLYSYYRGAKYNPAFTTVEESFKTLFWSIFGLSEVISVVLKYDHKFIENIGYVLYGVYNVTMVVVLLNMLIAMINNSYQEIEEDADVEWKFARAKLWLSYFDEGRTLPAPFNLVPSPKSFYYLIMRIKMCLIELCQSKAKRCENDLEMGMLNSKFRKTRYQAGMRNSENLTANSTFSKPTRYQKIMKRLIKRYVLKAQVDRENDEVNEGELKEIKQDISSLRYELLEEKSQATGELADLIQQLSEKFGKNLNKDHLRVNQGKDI
The test can be described thus: Fluorescence Ca2+ assay in TRPC7-HEK293 cells. The class given is cell-based. Particulars: induced by 10 μM HDM.

For a further test, the target named is T3, TRPV3 (Homo sapiens, UniProt Q8NET8).
T3 sequence (Q8NET8 1-790): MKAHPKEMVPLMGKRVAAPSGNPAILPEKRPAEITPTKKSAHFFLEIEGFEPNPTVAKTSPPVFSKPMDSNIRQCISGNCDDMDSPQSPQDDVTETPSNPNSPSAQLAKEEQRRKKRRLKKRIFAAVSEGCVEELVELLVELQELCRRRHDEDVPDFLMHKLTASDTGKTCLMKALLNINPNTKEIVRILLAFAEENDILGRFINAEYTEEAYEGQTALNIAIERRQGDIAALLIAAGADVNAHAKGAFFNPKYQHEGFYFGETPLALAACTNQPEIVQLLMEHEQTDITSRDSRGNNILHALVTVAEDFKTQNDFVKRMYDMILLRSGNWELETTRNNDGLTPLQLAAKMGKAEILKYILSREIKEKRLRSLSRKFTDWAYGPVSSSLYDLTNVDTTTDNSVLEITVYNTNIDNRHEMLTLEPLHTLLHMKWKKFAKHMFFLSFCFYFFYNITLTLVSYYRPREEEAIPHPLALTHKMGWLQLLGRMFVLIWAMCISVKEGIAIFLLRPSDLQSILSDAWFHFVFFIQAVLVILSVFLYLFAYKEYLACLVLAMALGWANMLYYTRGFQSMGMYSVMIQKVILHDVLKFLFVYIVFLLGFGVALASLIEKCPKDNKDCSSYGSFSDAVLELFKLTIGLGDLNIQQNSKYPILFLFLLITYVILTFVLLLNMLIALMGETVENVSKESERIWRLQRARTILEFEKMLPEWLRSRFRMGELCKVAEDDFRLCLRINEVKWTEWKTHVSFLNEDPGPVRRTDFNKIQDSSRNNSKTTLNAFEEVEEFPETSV
The test can be described thus: Selectivity Ca2+ assay in TRPV3-expressing HEK293 cells. The test is classed as cell-based. As to conditions: 1s 50 μM; Fluo-8.

A further test concerns AGS cells. Description: MTT cell viability assay, AGS. The class given is cell-based, human. Particulars: Homo sapiens, AGS, 72 h, read-out: IC50 cell proliferation, AGS. The method in brief:
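Cells were seeded at 2000 per well, incubated overnight and exposed to test compound for 72 h. MTT was added for 4 h, formazan was dissolved in DMSO and absorbance was read at 570 nm. Viability was normalized to untreated wells, giving mean ± SEM of three trials. IC50 was calculated from relative survival.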
(In general: Tetrazolium assays rely on reduction of a dye to a coloured formazan, in cell work by metabolically active cells.)

The results in this text go back to paper PMC8028158 (ACS Omega, 2021).

“Also recorded” adds a separate entry of the source.

Take `COc1cccc2sc(N(CCN(C)C)C(=O)c3ccc4c(c3)CCCC4)nc12` [Compound 1s, N-(2-(dimethylamino)ethyl)-N-(4-methoxybenzo[d]thiazol-2-yl)-5,6,7,8-tetrahydronaphthalene-2-carboxamide]: the IC50 is 3.3 ± 0.13 µM at human TRPC3 and 12 ± 1.01 µM in the test with AGS cells. In addition, on mouse TRPC7, the “Effect on Ca2+ response in TRPC7-HEK293 cells” value was “almost did not cause a discernible Ca^2+ response; also recorded: little or no effect; also recorded: no effect”. The “Effect on agonist-induced Ca2+ response, TRPV3” value on TRPV3 is recorded as “did not significantly affect”.
